# Measured values collected from several papers.
# Compare with care: the assays were run in different laboratories.
# Read-out: cell growth or viability
SMILES,cell line,method,concentration,time,measurement,value
Nc1ccccc1/N=c1\cc(-c2ccc3c(c2)OCO3)oc2ccccc12,NCI-H1975,CCK-8,1 µM,,inhibition,2.1%
CCCCn1cnc2ccc(-c3ccc(NC(C)=O)nc3)cc2c1=O,NCI-H1975,CCK-8,,72 h,IC50,> 10 µM
NCCC(=O)Nc1ccc(/N=c2\cc(-c3ccc4c(c3)OCO4)oc3ccccc23)cc1,NCI-H1975,CCK-8,1 µM,,inhibition,0.71%
CCCn1cnc2ccc(-c3ccc(N4CCCCCC4=O)nc3)cc2c1=O,NCI-H1975,CCK-8,,72 h,IC50,> 10 µM
CCCCCCCCCCCCCCCCCCOc1cccc(CC(=O)OCC[N+](CC)(CC)CC)c1,NCI-H322M,SRB,10 µM,,inhibition,22.3%
NCC(=O)Nc1ccccc1/N=c1\cc(-c2ccc3c(c2)OCO3)oc2ccccc12,NCI-H1975,CCK-8,1 µM,,inhibition,1.26%
O=C(Nc1ccc(F)cc1)Nc1nc2cc(-c3ccc4ncn(Cc5ccccc5)c(=O)c4c3)ccc2s1,NCI-H1975,MTT,,72 h,IC50,2.34 µM
O=C(Nc1ccc(-c2ccc3ncn(Cc4ccccc4)c(=O)c3c2)cn1)c1ccco1,NCI-H1975,CCK-8,,72 h,IC50,> 10 µM
COc1ccc2/c(=N/c3ccccc3NC(=O)[C@@H](N)C(C)(C)C)cc(-c3ccc4c(c3)OCO4)oc2c1,NCI-H1975,CCK-8,1 µM,,inhibition,9.4%
COc1cccc(NC(=O)Nc2nc3cc(-c4ccc5ncn(CCC6CCCCC6)c(=O)c5c4)ccc3s2)c1,NCI-H1975,MTT,,72 h,IC50,> 20 µM
CCCCC(=O)Nc1ccc(-c2ccc3ncn(CC#N)c(=O)c3c2)cn1,NCI-H1975,CCK-8,,72 h,IC50,> 10 µM
CCCC(=O)Nc1nc2cc(-c3ccc4ncn(Cc5ccccc5)c(=O)c4c3)ccc2s1,NCI-H1975,MTT,,72 h,IC50,> 20 µM
Oc1cccc(-c2nc(N3CCOCC3)c3oc4ncccc4c3n2)c1,NCI-H1975,CCK-8,1 µM,,inhibition,38%
CCCCCCCCCCCCCCCCCCOc1ccccc1CC(=O)OCC[N+](CC)(CC)CC,NCI-H322M,SRB,10 µM,,inhibition,29.4%
Cc1nc(NC(=O)N2CCC[C@H]2C(N)=O)sc1-c1ccnc(C(C)(C)C(F)(F)F)c1,KPL4,ATP luminescence,,5 days,EC50,1.19 µM
O=C(Nc1ccc(F)cc1)Nc1nc2cc(-c3ccc4ncn(CC5CC5)c(=O)c4c3)ccc2s1,NCI-H1975,MTT,,72 h,IC50,1.13 µM
CCCCCCCCCCCCCCCCCCOc1ccccc1CC(=O)OCC[N+]1(C)CCCCC1,NCI-H322M,SRB,10 µM,,inhibition,15.4%
COc1cccc(NC(=O)Nc2nc3cc(-c4ccc5ncn(CCN6CCOCC6)c(=O)c5c4)ccc3s2)c1,NCI-H1975,MTT,,72 h,IC50,> 20 µM
O=C(Nc1ccc(-c2ccc3ncn(Cc4ccccc4)c(=O)c3c2)cn1)C1CCC1,NCI-H1975,CCK-8,,72 h,IC50,> 10 µM
